# Laboratory results reported in ChEMBL document CHEMBL1158358, “Synthesis, antimicrobial and cytotoxic activities of some 5-arylidene-4-thioxo-thiazolidine-2-ones” (Eur J Med Chem, 2009).
# How the values were obtained:
# Type in all cases: functional
# Staphylococcus aureus [1] = assay: Antimicrobial activity against multidrug-resistant Staphylococcus aureus H.C. 21141 isolate after 20 hrs by twofold serial dilution technique; conditions: H.C. 21141, 20 h
# Summary of the method: (§1)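 Twofold serial dilution MIC in agar plates against Gram-positive strains and multidrug-resistant clinical isolates. Inoculum applied was 10⁵ CFU/plate. Plates with culture medium plus DMSO served as negative control. MIC was read after incubation at 35 °C for 20 h.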
# Enterococcus faecalis [2] = assay: Antimicrobial activity against Enterococcus faecalis UFPEDA 138 after 20 hrs by twofold serial dilution technique; conditions: UFPEDA 138, 20 h
# Summary of the method: (§2)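 MIC was determined by twofold serial dilution. Bacteria were tested in plates at 10⁵ CFU/plate and read after 20 h. C. albicans was tested in tubes at 10³ CFU/tube and read after 48 h. All incubations were at 35 °C. Medium plus DMSO served as the negative control.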
# NCI-H292 [3] = assay: Cytotoxicity against human NCI-H292 cells at 2.5 ug/mL after 72 hrs by MTT assay; conditions: NCI-H292, 72 h, read-out: GI
# Summary of the method: (§3)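 MTT antiproliferative assay. Cells were diluted to 10⁵ cells/mL in 96-well plates and preincubated for 24 h at 37 °C in humid 5% CO₂. Compounds or vincristine (reference) were then added. Formazan was dissolved and OD read at 540 nm, compared with medium-only control cells. Run in triplicate.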
# Enterococcus faecalis [4] = assay: Antimicrobial activity against multidrug-resistant Enterococcus faecalis H.C. 21752 isolate after 20 hrs by twofold serial dilution technique; conditions: H.C. 21752, 20 h; summary of the method: as §1
# Enterococcus faecalis [5] = assay: Antimicrobial activity against Enterococcus faecalis UFPEDA 138 at 300 ug/disk after 24 hrs by disk diffusion method; conditions: UFPEDA 138, 24 h, read-out: IZ
# Summary of the method: (§4)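 Preliminary screen by disk diffusion. Paper disks (6 mm) holding 300 µg of compound were placed on agar plates inoculated with a standardized microbial suspension. DMSO-only disks served as negative controls. A mean inhibition zone below 7 mm was scored as no sensitivity. Values are means, n = 3.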
# Staphylococcus aureus [6] = assay: Antimicrobial activity against multidrug-resistant Staphylococcus aureus H.C. 20981 isolate after 20 hrs by twofold serial dilution technique; conditions: H.C. 20981, 20 h; summary of the method: as §1
# Pseudomonas aeruginosa = assay: Antimicrobial activity against Pseudomonas aeruginosa UFPEDA 39 at 300 ug/disk after 24 hrs by disk diffusion method; conditions: UFPEDA 39, 24 h, read-out: IZ; summary of the method: as §4
# Enterococcus faecalis [7] = assay: Antimicrobial activity against multidrug-resistant Enterococcus faecalis H.C. 24708 isolate after 20 hrs by twofold serial dilution technique; conditions: H.C. 24708, 20 h; summary of the method: as §1
# Staphylococcus aureus [8] = assay: Antimicrobial activity against Staphylococcus aureus UFPEDA 01 after 20 hrs by twofold serial dilution technique; conditions: UFPEDA 01, 20 h; summary of the method: as §1
# Bacillus subtilis [9] = assay: Antimicrobial activity against Bacillus subtilis UFPEDA 16 at 300 ug/disk after 24 hrs by disk diffusion method; conditions: UFPEDA 16, 24 h, read-out: IZ; summary of the method: as §4
# HEp-2 [10] = assay: Cytotoxicity against human Hep2 cells at 10 ug/mL after 72 hrs by MTT assay; conditions: HEp-2, 72 h, read-out: GI; summary of the method: as §3
# Staphylococcus aureus [11] = assay: Antimicrobial activity against multidrug-resistant Staphylococcus aureus H.C. 20794 isolate after 20 hrs by twofold serial dilution technique; conditions: H.C. 20794, 20 h; summary of the method: as §1
# Candida albicans [12] = assay: Antimicrobial activity against Candida albicans UFPEDA 1007 at 300 ug/disk after 48 hrs by disk diffusion method; conditions: UFPEDA 1007, 48 h, read-out: IZ; summary of the method: as §4
# HEp-2 [13] = assay: Cytotoxicity against human Hep2 cells at 1.25 ug/mL after 72 hrs by MTT assay; conditions: HEp-2, 72 h, read-out: GI; summary of the method: as §3
# Micrococcus luteus [14] = assay: Antimicrobial activity against Micrococcus luteus UFPEDA 06 after 20 hrs by twofold serial dilution technique; conditions: UFPEDA 06, 20 h; summary of the method: as §2
# HEp-2 [15] = assay: Cytotoxicity against human Hep2 cells at 2.5 ug/mL after 72 hrs by MTT assay; conditions: HEp-2, 72 h, read-out: GI; summary of the method: as §3
# [16] = test system: Mycolicibacterium smegmatis; assay: Antimicrobial activity against Mycobacterium smegmatis UFPEDA 71 at 300 ug/disk after 24 hrs by disk diffusion method; conditions: UFPEDA 71, 24 h, read-out: IZ; summary of the method: as §4
# Candida albicans [17] = assay: Antimicrobial activity against Candida albicans UFPEDA 1007 after 48 hrs by twofold serial dilution technique; conditions: UFPEDA 1007, 48 h; summary of the method: as §2
# Staphylococcus [18] = assay: Antimicrobial activity against coagulase-negative Staphylococcus H.A.M. 278 isolate after 20 hrs by twofold serial dilution technique; conditions: H.A.M. 278, 20 h; summary of the method: as §2
# NCI-H292 [19] = assay: Cytotoxicity against human NCI-H292 cells at 1.25 ug/mL after 72 hrs by MTT assay; conditions: NCI-H292, 72 h, read-out: GI; summary of the method: as §3
# Enterococcus faecalis [20] = assay: Antimicrobial activity against multidrug-resistant Enterococcus faecalis H.C. 21944 isolate after 20 hrs by twofold serial dilution technique; conditions: H.C. 21944, 20 h; summary of the method: as §1
# Staphylococcus [21] = assay: Antimicrobial activity against coagulase-negative Staphylococcus H.A.M. 338 isolate after 20 hrs by twofold serial dilution technique; conditions: H.A.M. 338, 20 h; summary of the method: as §2
# NCI-H292 [22] = assay: Cytotoxicity against human NCI-H292 cells at 5 ug/mL after 72 hrs by MTT assay; conditions: NCI-H292, 72 h, read-out: GI; summary of the method: as §3
# Staphylococcus aureus [23] = assay: Antimicrobial activity against Staphylococcus aureus UFPEDA 01 at 300 ug/disk after 24 hrs by disk diffusion method; conditions: UFPEDA 01, 24 h, read-out: IZ; summary of the method: as §4
# HEp-2 [24] = assay: Cytotoxicity against human Hep2 cells at 5 ug/mL after 72 hrs by MTT assay; conditions: HEp-2, 72 h, read-out: GI; summary of the method: as §3
# Staphylococcus aureus [25] = assay: Antimicrobial activity against multidrug-resistant Staphylococcus aureus H.C. 20489 isolate after 20 hrs by twofold serial dilution technique; conditions: H.C. 20489, 20 h; summary of the method: as §1
# Bacillus subtilis [26] = assay: Antimicrobial activity against Bacillus subtilis UFPEDA 16 after 20 hrs by twofold serial dilution technique; conditions: UFPEDA 16, 20 h; summary of the method: as §2
# Staphylococcus aureus [27] = assay: Antimicrobial activity against multidrug-resistant Staphylococcus aureus H.C. 21036 isolate after 20 hrs by twofold serial dilution technique; conditions: H.C. 21036, 20 h; summary of the method: as §1
# NCI-H292 [28] = assay: Cytotoxicity against human NCI-H292 cells at 10 ug/mL after 72 hrs by MTT assay; conditions: NCI-H292, 72 h, read-out: GI; summary of the method: as §3
# Escherichia coli = assay: Antimicrobial activity against Escherichia coli UFPEDA 224 at 300 ug/disk after 24 hrs by disk diffusion method; conditions: UFPEDA 224, 24 h, read-out: IZ; summary of the method: as §4
# [29] = test system: Mycolicibacterium smegmatis; assay: Antimicrobial activity against Mycobacterium smegmatis UFPEDA 71 after 20 hrs by twofold serial dilution technique; conditions: UFPEDA 71, 20 h; summary of the method: as §2
# Enterococcus faecalis [30] = assay: Antimicrobial activity against multidrug-resistant Enterococcus faecalis H.C. 24962 isolate after 20 hrs by twofold serial dilution technique; conditions: H.C. 24962, 20 h; summary of the method: as §1
# Micrococcus luteus [31] = assay: Antimicrobial activity against Micrococcus luteus UFPEDA 06 at 300 ug/disk after 24 hrs by disk diffusion method; conditions: UFPEDA 06, 24 h, read-out: IZ; summary of the method: as §4
# Serratia marcescens = assay: Antimicrobial activity against Serratia marcescens UFPEDA 398 at 300 ug/disk after 24 hrs by disk diffusion method; conditions: UFPEDA 398, 24 h, read-out: IZ; summary of the method: as §4
# Staphylococcus aureus [32] = assay: Antimicrobial activity against multidrug-resistant Staphylococcus aureus H.C. 20905 isolate after 20 hrs by twofold serial dilution technique; conditions: H.C. 20905, 20 h; summary of the method: as §1
smiles,measurement,setting,value
O=C1NC(=S)/C(=C/c2cccc(Br)c2)S1,MIC,Staphylococcus aureus [1],32 µg/mL
same,MIC,Enterococcus faecalis [2],16 µg/mL
same,inhibition of growth at 2.5 µg/mL,NCI-H292 [3],11.1%
same,MIC,Enterococcus faecalis [4],8 µg/mL
same,zone of inhibition at 300 µg/disc,Enterococcus faecalis [5],25 mm
same,MIC,Staphylococcus aureus [6],16 µg/mL
same,zone of inhibition at 300 µg/disc,Pseudomonas aeruginosa,< 7 mm
same,MIC,Enterococcus faecalis [7],8 µg/mL
same,MIC,Staphylococcus aureus [8],4 µg/mL
same,zone of inhibition at 300 µg/disc,Bacillus subtilis [9],26 mm
same,inhibition of growth at 10 µg/mL,HEp-2 [10],23.6%
same,MIC,Staphylococcus aureus [11],8 µg/mL
same,zone of inhibition at 300 µg/disc,Candida albicans [12],14 mm
same,inhibition of growth at 1.25 µg/mL,HEp-2 [13],-5.3%
same,MIC,Micrococcus luteus [14],8 µg/mL
same,inhibition of growth at 2.5 µg/mL,HEp-2 [15],-1.82%
same,zone of inhibition at 300 µg/disc,[16],25 mm
same,MIC,Candida albicans [17],64 µg/mL
same,MIC,Staphylococcus [18],64 µg/mL
same,inhibition of growth at 1.25 µg/mL,NCI-H292 [19],4.67%
same,MIC,Enterococcus faecalis [20],16 µg/mL
same,MIC,Staphylococcus [21],64 µg/mL
same,inhibition of growth at 5 µg/mL,NCI-H292 [22],22%
same,zone of inhibition at 300 µg/disc,Staphylococcus aureus [23],28 mm
same,inhibition of growth at 5 µg/mL,HEp-2 [24],-1.04%
same,MIC,Staphylococcus aureus [25],8 µg/mL
same,MIC,Bacillus subtilis [26],8 µg/mL
same,MIC,Staphylococcus aureus [27],16 µg/mL
same,inhibition of growth at 10 µg/mL,NCI-H292 [28],42.4%
same,zone of inhibition at 300 µg/disc,Escherichia coli,< 7 mm
same,MIC,[29],16 µg/mL
same,MIC,Enterococcus faecalis [30],16 µg/mL
same,zone of inhibition at 300 µg/disc,Micrococcus luteus [31],29 mm
same,zone of inhibition at 300 µg/disc,Serratia marcescens,< 7 mm
same,MIC,Staphylococcus aureus [32],16 µg/mL
O=C1NC(=S)/C(=C/c2ccccc2F)S1,MIC,Staphylococcus aureus [1],8 µg/mL
same,MIC,Enterococcus faecalis [2],32 µg/mL
same,inhibition of growth at 2.5 µg/mL,NCI-H292 [3],7.78%
same,MIC,Enterococcus faecalis [4],32 µg/mL
same,zone of inhibition at 300 µg/disc,Enterococcus faecalis [5],20 mm
same,MIC,Staphylococcus aureus [6],4 µg/mL
same,zone of inhibition at 300 µg/disc,Pseudomonas aeruginosa,< 7 mm
same,MIC,Enterococcus faecalis [7],32 µg/mL
same,MIC,Staphylococcus aureus [8],8 µg/mL
same,zone of inhibition at 300 µg/disc,Bacillus subtilis [9],23 mm
same,inhibition of growth at 10 µg/mL,HEp-2 [10],11.2%
same,MIC,Staphylococcus aureus [11],8 µg/mL
same,zone of inhibition at 300 µg/disc,Candida albicans [12],16 mm
same,inhibition of growth at 1.25 µg/mL,HEp-2 [13],-8.34%
same,MIC,Micrococcus luteus [14],32 µg/mL
same,inhibition of growth at 2.5 µg/mL,HEp-2 [15],1.66%
same,zone of inhibition at 300 µg/disc,[16],20 mm
same,MIC,Candida albicans [17],32 µg/mL
same,MIC,Staphylococcus [18],32 µg/mL
same,inhibition of growth at 1.25 µg/mL,NCI-H292 [19],4.29%
same,MIC,Enterococcus faecalis [20],32 µg/mL
same,MIC,Staphylococcus [21],16 µg/mL
same,inhibition of growth at 5 µg/mL,NCI-H292 [22],25.2%
same,zone of inhibition at 300 µg/disc,Staphylococcus aureus [23],24 mm
same,inhibition of growth at 5 µg/mL,HEp-2 [24],8.86%
same,MIC,Staphylococcus aureus [25],4 µg/mL
same,MIC,Bacillus subtilis [26],32 µg/mL
same,MIC,Staphylococcus aureus [27],2 µg/mL
same,inhibition of growth at 10 µg/mL,NCI-H292 [28],40.4%
same,zone of inhibition at 300 µg/disc,Escherichia coli,< 7 mm
same,MIC,[29],32 µg/mL
same,MIC,Enterococcus faecalis [30],32 µg/mL
same,zone of inhibition at 300 µg/disc,Micrococcus luteus [31],25 mm
same,zone of inhibition at 300 µg/disc,Serratia marcescens,< 7 mm
same,MIC,Staphylococcus aureus [32],8 µg/mL
